According to PubChem BioAssay:
Inconclusive results are not listed.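 The calls were made as follows, unless noted: active = viability at or below 27.92% in each of two runs, the all-compound median minus 4 SD; inconclusive = no clear call, values can overlap the other calls; inactive = the rest.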

Key:
[1] = S. cerevisiae growth inhibition in permissive medium (OD615), pilot counter-assay for S. cerevisiae lifespan shortening project, permissive growth control (AID 705;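 active = growth inhibition above 25% in both replicates, a cutoff set 3 SD above the mean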); settings: OD615, 24 h, at 10 µM, hits give high values
Summary of the method: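 Test system: Saccharomyces cerevisiae strain carrying genetically modified DeaD replicative-lifespan system; buffer or medium: SC raffinose/galactose permissive medium; dosing: one dose 10 µM, DMSO 0.25% final; times: 24 h exposure, 30 °C; measured by: OD at 615 nm; read-out basis: growth inhibition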

[2] = S. cerevisiae growth inhibition in restrictive medium, OD615, pilot screen, restrictive growth control, yeast lifespan reduction project (AID 706;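 active = growth inhibition above a set limit, 3 SD over mean compound inhibition, in both replicates, cut at about 43% in these data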;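 also: modified DeaD lifespan yeast strain shifted to restrictive glucose medium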); settings: OD615, 48 h, at 10 µM, hits give high values
Summary of the method: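 material = engineered S. cerevisiae DeaD strain | buffer or medium = glucose-based CSMM-D restrictive medium | dosing = one concentration, 10 µM final, 0.25% DMSO | schedule = 4 h pre-growth plus 48 h compound exposure, 30 °C | detection = OD615 absorbance reading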

[3] = doxorubicin toxicity protection in MRP-1 cells – H69AR cells, CellTiter-Glo, duplicate, MRP-1 activator project, pilot screen (AID 807;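 active = viability increase at or above a cutoff of the median across tested compounds plus 3 SD, cut at about 8.5% in these data, passing the limit was not always enough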;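 also: compound pretreatment 18-22 h then 72 h combined with doxorubicin; 0% = doxorubicin alone and 100% = vehicle without doxorubicin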); settings: H69AR viability with doxorubicin, CellTiter-Glo luminescence; at 10 µM; hits give high values
[4] = viability of HCT116 without oncogenic beta-catenin – human colon tumor cells, pilot screen (AID 823;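 active = cell viability at or below a set limit in both duplicate runs, the limit being the all-compound median minus 4 SD, cut at about 23% in these data, passing the limit was not always enough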;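 also: 0% = wells killed by 20 µM Hyamine and 100% = untreated DMSO cell wells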); settings: HCT116 beta-catenin knockout viability, CellTiter-Glo, 60 h; at 10 µM; hits give low values
[5] = viability of PTEN-null HCT116 cells – cell-based, HCT116 clonal line, CellTiter-Glo, pilot screen (AID 824); settings: HCT116 PTEN-deleted viability, 60 h, at 10 µM, hits give low values;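 also: 0% = 20 µM Hyamine control and 100% = vehicle cell control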
[6] = RAM pathway blockade in budding yeast – dse1pr::URA3 reporter, 5-FOA selection, pilot screen (AID 869;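 active = inhibition over a set limit, the all-compound mean plus 3 SD, in both replicate runs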;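 also: 0% = DMSO wells with no growth and 100% = 10 µM 1-NA-PP1 with full growth; RAM network block rescues cells from 5-FOA so hits raise OD615 growth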); settings: S. cerevisiae dse1pr::URA3 5-FOA growth, OD615, 2 d; at 10 µM; hits give high values; strain carries analog-sensitive mutant Cbk1 kinase
[7] = RAM signaling pathway blockade in yeast – S. cerevisiae, Pdr1DBD-CYC8 efflux-inhibited sensitized strain, primary screen (AID 1298;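 active = RAM network inhibition above 8.4% in each of two replicates, 3 SD over the compound average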;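 also: 0% = DMSO untreated cells without growth and 100% = 10 µM 1-NA-PP1 full growth; higher means more yeast growth rescued from 5-FOA killing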); settings: S. cerevisiae cbk1-as DSE1-URA3 strain, 5-FOA growth OD615, 2 d; at 50 µM; hits give high values

O=C(C1CCN(S(=O)(=O)c2cccc3cccnc23)CC1)N1CCN(c2ccc(Cl)cc2)CC1
inactive: growth inhibition [1] -3.56% | growth inhibition [2] 0.215% | viability increase [3] -1.23% | viability [4] 31.1% | viability [5] 38.6% | inhibition [6] 1.4% | RAM network inhibition [7] 4.56%

COc1ccc(C(=S)N(C)C)cc1OC
inactive: growth inhibition [1] 11.9% | growth inhibition [2] 16.9% | viability increase [3] -0.25% | viability [4] 98.8% | viability [5] 98.6% | inhibition [6] 3.66% | RAM network inhibition [7] 1.53%

O=C(O)c1n[nH]c2ccccc12
inactive: growth inhibition [1] -1.77% | growth inhibition [2] -21.2% | viability increase [3] -2.36% | viability [4] 99.2% | viability [5] 95.6% | inhibition [6] 0.89% | RAM network inhibition [7] 0.16%

CC(C)N(Cc1nc(-c2ccccc2)no1)S(=O)(=O)c1ccccc1
inactive: growth inhibition [1] -10.8% | growth inhibition [2] -9.29% | viability increase [3] 1.67% | viability [4] 89.3% | viability [5] 79.5% | inhibition [6] 0.555% | RAM network inhibition [7] 4.95%

N#CC1=C(N)OC2=C(C(=O)CCC2)C1c1ccsc1 (stereo not given)
inactive: growth inhibition [1] -7.86% | growth inhibition [2] -3.94% | viability increase [3] -1.81% | viability [4] 93.2% | viability [5] 103% | inhibition [6] 1.52% | RAM network inhibition [7] 4.01%

CCN1CCN(C(CNS(=O)(=O)c2ccc(OC)cc2)c2cccnc2)CC1 (stereo not given)
inactive: growth inhibition [1] -0.57% | growth inhibition [2] 8.5% | viability increase [3] -1.16% | viability [4] 105% | viability [5] 98.2% | inhibition [6] 3.57% | RAM network inhibition [7] 3.38%

CC(C)Cn1c(CNC(=O)c2ccccc2)nc2ccccc21
inactive: growth inhibition [1] -4.34% | growth inhibition [2] -13.4% | viability increase [3] -2.23% | viability [4] 99.6% | viability [5] 93.1% | inhibition [6] 0.785% | RAM network inhibition [7] -0.78%

O=C(CC1SC(=Nc2ccccc2)N(CCCO)C1=O)Nc1ccc(Cl)cc1 (stereo not given)
inactive: growth inhibition [1] -6.75% | growth inhibition [2] -7.97% | viability increase [3] -6.7% | viability [4] 48.1% | viability [5] 42.1% | inhibition [6] 0.52% | RAM network inhibition [7] 1.29%

CC(Oc1ccc(Cl)cc1Cl)C(=O)NCCCN(C)C (stereo not given)
inactive: growth inhibition [1] -0.77% | growth inhibition [2] 4.78% | viability increase [3] -2.25% | viability [4] 99.6% | viability [5] 100% | inhibition [6] 1.79% | RAM network inhibition [7] 0.78%

COc1ccc(N=CC2=C(O)CC(C)(C)CC2=O)cc1
inactive: growth inhibition [1] 6.45% | growth inhibition [2] -2.8% | viability increase [3] -3.24% | viability [4] 97.5% | viability [5] 101% | inhibition [6] 0.71% | RAM network inhibition [7] 1.73%

COc1ccccc1N1CCN(C(CNS(=O)(=O)c2cccs2)c2cccnc2)CC1 (stereo not given)
inactive: growth inhibition [1] -6.17% | growth inhibition [2] -25.5% | viability increase [3] -3.42% | viability [4] 87.8% | viability [5] 79.1% | inhibition [6] 1.8% | RAM network inhibition [7] 5.16%

Fc1cc(Br)ccc1Nc1nc2ccccc2n2nnnc12
inactive: growth inhibition [1] -15.9% | growth inhibition [2] -15% | viability increase [3] -4.01% | viability [4] 91.5% | viability [5] 87.2% | inhibition [6] 1.94% | RAM network inhibition [7] 5.36%

NC(=O)c1ccc(N2CCCCC2)c(N2C(=O)CCC2=O)c1
inactive: growth inhibition [1] -4.77% | growth inhibition [2] -17.9% | viability increase [3] -0.03% | viability [4] 102% | viability [5] 94.6% | inhibition [6] 2.69% | RAM network inhibition [7] 2.67%

CC1=C(C#N)C2C(/C1=N/O)C2(C)C (stereo not given)
inactive: growth inhibition [1] -4.15% | growth inhibition [2] -6.87% | viability increase [3] -1.76% | viability [4] 95% | viability [5] 85.3% | inhibition [6] 0.79% | RAM network inhibition [7] 1.21%

CCCNC(=O)Nc1cc(OCC)c(N2CCOCC2)cc1OCC
inactive: growth inhibition [1] -0.41% | growth inhibition [2] 6.55% | viability increase [3] -1.37% | viability [4] 99.6% | viability [5] 105% | inhibition [6] 1.57% | RAM network inhibition [7] 0.87%
